Read-outs that look alike come from different tables or passages of the source.
How the values were obtained:
U-87 MG cells = test: Peptide and peptide-platinate activity, modified MTT assay; type: cell-based; settings: 24 hours, nonlinear curve fitting, n=3
Method in brief: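 They were plated at 50,000 cells/mL one day before, then exposed to a concentration series of test compound for 24 h. Viability relative to untreated control was read by modified MTT (Aqueous One). IC50 came from nonlinear curve fit. n≥3.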

MMP-2 [1] = target: T1, MMP-2 (Homo sapiens, UniProt P08253); settings: cited from earlier work
T1 sequence (P08253 110-660): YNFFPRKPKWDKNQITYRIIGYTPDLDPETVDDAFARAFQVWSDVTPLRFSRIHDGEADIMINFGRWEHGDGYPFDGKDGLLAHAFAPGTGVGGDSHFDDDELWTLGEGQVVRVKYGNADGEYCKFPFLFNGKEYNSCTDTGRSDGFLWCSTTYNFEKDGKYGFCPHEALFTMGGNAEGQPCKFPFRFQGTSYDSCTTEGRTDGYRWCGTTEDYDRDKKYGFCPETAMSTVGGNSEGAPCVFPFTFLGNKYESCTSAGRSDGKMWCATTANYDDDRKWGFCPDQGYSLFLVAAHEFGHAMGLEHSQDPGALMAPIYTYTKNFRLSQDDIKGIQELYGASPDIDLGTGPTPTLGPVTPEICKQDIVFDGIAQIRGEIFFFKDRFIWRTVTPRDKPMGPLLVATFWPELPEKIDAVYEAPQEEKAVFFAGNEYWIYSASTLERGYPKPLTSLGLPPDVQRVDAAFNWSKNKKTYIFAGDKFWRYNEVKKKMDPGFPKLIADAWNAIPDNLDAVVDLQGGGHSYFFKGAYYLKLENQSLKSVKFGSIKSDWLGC

MMP-2 [2] = target: T1, MMP-2; test: Peptide cleavage kinetics with activated MMP-2; type: biochemical; settings: for Km / kcat: activated MMP-2 10 nM, Tris-HCl protease buffer pH 7.4, HPLC, n=3
Method in brief: (§1)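 Reactions were stopped at set times with EDTA. Products were resolved by C18 reversed-phase HPLC (30–70% acetonitrile/0.1% TFA gradient, 15 min, 1 mL/min) with fluorescence and photodiode-array detection. Fragments were assigned against synthetic fragment retention times and confirmed by MALDI-MS. n≥3.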

MMP-9 = MMP-9 (Homo sapiens, UniProt P14780); test: Peptide cleavage kinetics with activated MMP-9; type: biochemical; settings: for Km / kcat: activated MMP-9 10 nM, Tris-HCl protease buffer pH 7.4, HPLC, n=3
Method in brief: as §1

Chain of MMP-9 (P14780 107-707 limits assumed): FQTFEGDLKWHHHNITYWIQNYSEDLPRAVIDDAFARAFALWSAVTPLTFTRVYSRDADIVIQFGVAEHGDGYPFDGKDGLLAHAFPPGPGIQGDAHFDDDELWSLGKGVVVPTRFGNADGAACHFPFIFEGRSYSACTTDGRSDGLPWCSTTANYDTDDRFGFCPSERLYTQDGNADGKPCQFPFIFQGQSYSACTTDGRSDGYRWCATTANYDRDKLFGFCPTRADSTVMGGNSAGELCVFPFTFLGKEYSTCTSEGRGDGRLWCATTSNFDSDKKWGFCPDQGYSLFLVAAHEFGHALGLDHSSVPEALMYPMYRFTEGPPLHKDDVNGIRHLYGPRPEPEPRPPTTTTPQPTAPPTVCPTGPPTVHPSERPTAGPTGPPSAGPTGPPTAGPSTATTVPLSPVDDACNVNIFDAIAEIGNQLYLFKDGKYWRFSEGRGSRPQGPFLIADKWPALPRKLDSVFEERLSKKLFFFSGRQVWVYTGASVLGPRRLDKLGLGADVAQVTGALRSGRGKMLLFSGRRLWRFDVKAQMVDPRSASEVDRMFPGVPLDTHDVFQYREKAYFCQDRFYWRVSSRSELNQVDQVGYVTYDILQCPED

Row | Compound | IC50 (U-87 MG cells) [µM] | Km (MMP-2 [2]) [µM] | kcat (MMP-2 [2]) [s⁻¹] | Km (MMP-9) [µM] | kcat (MMP-9) [s⁻¹] | also measured
1 | [Cl][Pt-2]([Cl])([Cl])[Cl].[K+].[K+] [K2PtCl4, potassium tetrachloroplatinate] | 70.7 ± 15 | – | – | – | – | –
2 | N.N.[Cl][Pt][Cl] [cisplatin] | 46.9 ± 15 | – | – | – | – | –
3 | GPAGLLG | – | – | – | – | – | cleavage site (MMP-2 [1]): cleaved between glycine and leucine
4 | K*AGLLC-CONH2 | – | 1400 ± 400 | 0.24 ± 0.08 | 160 ± 100 | 0.04 ± 0.01 | –
5 | K*PAGLLGC-CONH2 | – | 1000 ± 500 | 10.7 ± 4.8 | 400 ± 100 | 9.6 ± 2.1 | cleavage site (MMP-2 [2]; cleaved with MMP-2 for 2 hours, HPLC comparison with synthesized fragment K*PAG): cleaved between glycine and leucine; cleavage site (MMP-9; cleaved with MMP-9 for 2 hours, HPLC comparison with synthesized fragment K*PAG): cleaved between glycine and leucine
